According to ChEMBL document CHEMBL3414472, “Synthesis, SAR, and series evolution of novel oxadiazole-containing 5-lipoxygenase activating protein inhibitors: discovery of 2-[4-(3-{(r)-1-[4-(2-amino-pyrimidin-5-yl)-phenyl]-1-cyclopropyl-ethyl}-[1,2,4]oxadiazol-5-yl)-pyrazol-1-yl]-N,N-dimethyl-acetamide (BI 665915)” (J Med Chem, 2015):
≈ marks a conversion by molar mass, not a printed value.

Target: T1, Cytochrome P450 3A4 (Homo sapiens, UniProt P08684)
Assay: Inhibition of CYP3A4 in human liver microsomes using midazolam as substrate preincubated for 10 mins followed by NADPH addition measured after 6 mins
Format: ADME
Settings: not given; call rule not given here
Summary of the method: (§1)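 Human liver microsomes (0.05 mg/mL protein) with cocktail substrates: 4 µM diclofenac (2C9), 3 µM dextromethorphan (2D6), 2.5 µM midazolam (3A4). Compound in 0.1 M potassium phosphate pH 7.4 preincubated 10 min at 37 °C; NADPH added, reaction 6 min at 37 °C.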

T1 sequence (P08684 whole entry): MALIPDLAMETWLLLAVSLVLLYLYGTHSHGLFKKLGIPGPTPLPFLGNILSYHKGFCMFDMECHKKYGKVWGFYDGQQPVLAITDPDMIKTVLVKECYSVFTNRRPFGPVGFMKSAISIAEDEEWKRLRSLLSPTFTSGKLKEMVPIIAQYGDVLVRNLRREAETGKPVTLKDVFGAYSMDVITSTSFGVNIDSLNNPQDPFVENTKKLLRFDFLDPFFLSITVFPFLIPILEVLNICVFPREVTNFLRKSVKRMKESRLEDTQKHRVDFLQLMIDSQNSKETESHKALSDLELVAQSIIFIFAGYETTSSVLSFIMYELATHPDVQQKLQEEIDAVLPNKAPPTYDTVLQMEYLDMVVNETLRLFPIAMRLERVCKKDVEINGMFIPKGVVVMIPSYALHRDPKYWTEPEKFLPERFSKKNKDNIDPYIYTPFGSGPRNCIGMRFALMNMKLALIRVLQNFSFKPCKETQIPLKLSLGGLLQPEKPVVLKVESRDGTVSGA

Row | SMILES | IC50 [nM]
1 | CC(C)(O)Cn1cc(-c2nc([C@@](C)(c3ccc(-c4cnc(N)nc4)cc3)C3CC3)no2)cn1 | > 30000
2 | CN(C)CCn1cc(-c2nc([C@@](C)(c3ccc(-c4cnc(N)nc4)cc3)C3CC3)no2)cn1 | > 30000
3 | CC(C)(O)Cn1cc(-c2nc(C3(c4ccc(-c5cnc(N)nc5)cc4)CCC3)no2)cn1 | > 30000

Target: T2, Arachidonate 5-lipoxygenase-activating protein (Homo sapiens, UniProt P20292)
T2 sequence (P20292 whole entry): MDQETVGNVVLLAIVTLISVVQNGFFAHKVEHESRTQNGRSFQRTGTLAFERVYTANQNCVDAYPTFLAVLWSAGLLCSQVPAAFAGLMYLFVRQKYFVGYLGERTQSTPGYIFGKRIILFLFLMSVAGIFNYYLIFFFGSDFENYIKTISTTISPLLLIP
Assay: Displacement of [125I]-L-691831 from human FLAP expressed in insect SF9 cell membranes after 2 hrs by Topcount analysis
Settings: not given

Row | SMILES | IC50 [nM]
4 | CC(C)(O)Cn1cc(-c2nc([C@@](C)(c3ccc(-c4cnc(N)nc4)cc3)C3CC3)no2)cn1 | 2.1
5 | CN(C)C(=O)Cn1cc(-c2nc(C3(c4ccc(-c5cnc(N)nc5)cc4)CCC3)no2)cn1 | 3.6
6 | CC(C)Nc1ncc(-c2ccc([C@](C)(c3noc(-c4cnn(CC(=O)N(C)C)c4)n3)C3CC3)cc2)cn1 | > 1000
7 | Nc1ncc(-c2ccc(C3(c4noc(-c5cnn(CC(=O)O)c5)n4)CCC3)cc2)cn1 | 18
8 | CNc1ncc(-c2ccc([C@](C)(c3noc(-c4cnn(CC(=O)N(C)C)c4)n3)C3CC3)cc2)cn1 | 2.9
9 | Cn1cc(-c2nc(Cc3ccc(-c4cnc(N)nc4)cc3)no2)cn1 | > 1000

Target: T3, Cytochrome P450 2C9 (Homo sapiens, UniProt P11712)
T3 sequence (P11712 whole entry): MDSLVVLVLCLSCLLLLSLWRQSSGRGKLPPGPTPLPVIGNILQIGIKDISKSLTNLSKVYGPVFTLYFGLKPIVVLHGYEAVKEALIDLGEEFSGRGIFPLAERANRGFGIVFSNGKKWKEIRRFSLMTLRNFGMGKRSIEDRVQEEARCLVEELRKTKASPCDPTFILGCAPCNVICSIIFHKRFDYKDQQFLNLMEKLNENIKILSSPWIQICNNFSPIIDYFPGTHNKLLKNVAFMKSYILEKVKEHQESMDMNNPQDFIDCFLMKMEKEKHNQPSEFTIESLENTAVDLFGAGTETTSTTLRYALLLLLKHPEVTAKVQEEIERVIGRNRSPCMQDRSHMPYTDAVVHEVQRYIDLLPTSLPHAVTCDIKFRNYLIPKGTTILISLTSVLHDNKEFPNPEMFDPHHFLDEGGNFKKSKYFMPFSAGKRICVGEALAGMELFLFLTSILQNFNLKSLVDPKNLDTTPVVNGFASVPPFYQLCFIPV
Assay: Inhibition of CYP2C9 in human liver microsomes using dichlofenac as substrate preincubated for 10 mins followed by NADPH addition measured after 6 mins
Format: ADME
Settings: not given
Summary of the method: as §1

Row | SMILES | IC50 [nM]
10 | CC(C)(O)Cn1cc(-c2nc([C@@](C)(c3ccc(-c4cnc(N)nc4)cc3)C3CC3)no2)cn1 | 4000
11 | CN(C)CCn1cc(-c2nc([C@@](C)(c3ccc(-c4cnc(N)nc4)cc3)C3CC3)no2)cn1 | > 30000
12 | CC(C)(O)Cn1cc(-c2nc(C3(c4ccc(-c5cnc(N)nc5)cc4)CCC3)no2)cn1 | 6000
13 | CN(C)CCn1cc(-c2nc(C3(c4ccc(-c5cnc(N)nc5)cc4)CCC3)no2)cn1 | 7000

System: not listed separately
Assay: Metabolic stability in human liver microsomes at 1 uM preincubated for 10 mins followed by NADPH addition measured over 60 mins by LC/MS analysis relative to hepatic blood flow
Format: ADME
Settings: read-out: Stability
Summary of the method: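 Human liver microsomes (1 mg/mL protein) with test compound at 1 µM, preincubated 10 min at 37 °C before adding NADPH. Remaining compound followed over a 0–60 min time course, as duplicate 8-timepoint curves. The slope of ln(% remaining) against time gives clearance, expressed as percent of hepatic blood flow.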

Row | SMILES | hepatic extraction ratio at 1 h, 1 µM
14 | CC(C)(O)Cn1cc(-c2nc([C@@](C)(c3ccc(-c4cnc(N)nc4)cc3)C3CC3)no2)cn1 | 0.24
15 | CN(C)CCn1cc(-c2nc([C@@](C)(c3ccc(-c4cnc(N)nc4)cc3)C3CC3)no2)cn1 | 0.4

Target: T2, Arachidonate 5-lipoxygenase-activating protein
Assay: Inhibition of FLAP in calcimycin-stimulated human whole blood assessed as inhibition of LTB4 synthesis preincubated for 15 mins followed by calcimycin stimulation measured after 30 mins
Settings: not given
Summary of the method: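 Heparinized human volunteer blood preincubated with compound 15 min at 37 °C, 5 % CO2; calcimycin 100 µM final, 30 min at 37 °C; spun 2000 rpm 5 min at 4 °C. Supernatant LTB4 measured by HTRF competition (LTB4-XL665 plus anti-LTB4 cryptate, 2 h room temperature). Geometric mean (n ≥ 3) of duplicate 10-point curves.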

Row | SMILES | IC50 [nM]
16 | Nc1ncc(-c2ccc(C3(c4noc(-c5ccccc5)n4)CCC3)cc2)cn1 | 470
17 | Nc1ncc(-c2ccc(C3(c4noc(-c5cncnc5)n4)CCC3)cc2)cn1 | 340
18 | Nc1ncc(-c2ccc(C3(c4noc(-c5cscn5)n4)CCC3)cc2)cn1 | 200
19 | Nc1ncc(-c2ccc(C3(c4noc(-c5cc[nH]n5)n4)CCC3)cc2)cn1 | 160
20 | CCNc1ncc(-c2ccc(C(C)(c3noc(-c4cnn(CC(=O)N(C)C)c4)n3)C3CC3)cc2)cn1 (racemic) | 1000
21 | Nc1ncc(-c2ccc(C3(c4noc(-c5ccc[nH]c5=O)n4)CCC3)cc2)cn1 | > 5000
22 | Cn1cc(-c2nc(C3(c4ccc(-c5cnc(N)nc5)cc4)CC3)no2)cn1 | 2200
23 | Cn1cc(-c2nc([C@@](C)(c3ccc(-c4cnc(N)nc4)cc3)C3CC3)no2)cn1 | 15
24 | NCCn1cc(-c2nc(C3(c4ccc(-c5cnc(N)nc5)cc4)CCC3)no2)cn1 | 240
25 | Nc1ncc(-c2ccc(C3(c4noc(-c5cn[nH]c5)n4)CCC3)cc2)cn1 | 110
26 | Cn1cc(-c2nc(C3(c4ccc(-c5cnc(N)nc5)cc4)CC(C)(C)C3)no2)cn1 | 1500
27 | CC(C)(O)Cn1cc(-c2nc([C@@](C)(c3ccc(-c4cnc(N)nc4)cc3)C3CC3)no2)cn1 | 20
28 | Cn1cc(-c2nc(C(C)(C)c3ccc(-c4cnc(N)nc4)cc3)no2)cn1 | 93
29 | CN(C)C(=O)Cn1cc(-c2nc(C3(c4ccc(-c5cnc(N)nc5)cc4)CCC3)no2)cn1 | 81
30 | CN(C)CCn1cc(-c2nc([C@@](C)(c3ccc(-c4cnc(N)nc4)cc3)C3CC3)no2)cn1 | 14
31 | CC(C)Nc1ncc(-c2ccc([C@](C)(c3noc(-c4cnn(CC(=O)N(C)C)c4)n3)C3CC3)cc2)cn1 | > 50000
32 | CN(C)CCn1cc(-c2nc(C3(c4ccc(-c5cnc(N)nc5)cc4)CCC3)no2)cn1 | 47
33 | Nc1ncc(-c2ccc(C3(c4noc(-c5cnn(CC(=O)O)c5)n4)CCC3)cc2)cn1 | > 5000
34 | CNc1ncc(-c2ccc([C@](C)(c3noc(-c4cnn(CC(=O)N(C)C)c4)n3)C3CC3)cc2)cn1 | 30
35 | Cn1cc(-c2nc(Cc3ccc(-c4cnc(N)nc4)cc3)no2)cn1 | > 5000

Target: T4, Cytochrome P450 2D6 (Homo sapiens, UniProt P10635)
T4 sequence (P10635 whole entry): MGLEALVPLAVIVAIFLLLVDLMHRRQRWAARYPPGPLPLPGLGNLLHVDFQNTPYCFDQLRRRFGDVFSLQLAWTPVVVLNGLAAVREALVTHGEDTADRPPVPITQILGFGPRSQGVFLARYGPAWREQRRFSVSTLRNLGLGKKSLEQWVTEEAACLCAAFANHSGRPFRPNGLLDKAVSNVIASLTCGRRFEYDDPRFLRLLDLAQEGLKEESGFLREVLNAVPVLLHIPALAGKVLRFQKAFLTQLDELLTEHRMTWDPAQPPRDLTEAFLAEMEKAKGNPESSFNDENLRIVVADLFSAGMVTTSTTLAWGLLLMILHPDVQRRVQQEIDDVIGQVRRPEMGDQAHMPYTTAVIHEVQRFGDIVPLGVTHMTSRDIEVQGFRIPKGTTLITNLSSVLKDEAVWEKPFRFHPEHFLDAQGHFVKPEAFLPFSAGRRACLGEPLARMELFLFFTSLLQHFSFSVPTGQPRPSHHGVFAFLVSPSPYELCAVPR
Assay: Inhibition of CYP2D6 in human liver microsomes using dextromethorphan as substrate preincubated for 10 mins followed by NADPH addition measured after 6 mins
Format: ADME
Settings: not given
Summary of the method: as §1

Row | SMILES | IC50 [nM]
36 | CC(C)(O)Cn1cc(-c2nc([C@@](C)(c3ccc(-c4cnc(N)nc4)cc3)C3CC3)no2)cn1 | > 30000
37 | CN(C)CCn1cc(-c2nc([C@@](C)(c3ccc(-c4cnc(N)nc4)cc3)C3CC3)no2)cn1 | 10000
38 | CC(C)(O)Cn1cc(-c2nc(C3(c4ccc(-c5cnc(N)nc5)cc4)CCC3)no2)cn1 | 3000
39 | CN(C)CCn1cc(-c2nc(C3(c4ccc(-c5cnc(N)nc5)cc4)CCC3)no2)cn1 | 10000

Target: hERG (KCNH2) (Homo sapiens, UniProt Q12809)
Sequence (Q12809 whole entry): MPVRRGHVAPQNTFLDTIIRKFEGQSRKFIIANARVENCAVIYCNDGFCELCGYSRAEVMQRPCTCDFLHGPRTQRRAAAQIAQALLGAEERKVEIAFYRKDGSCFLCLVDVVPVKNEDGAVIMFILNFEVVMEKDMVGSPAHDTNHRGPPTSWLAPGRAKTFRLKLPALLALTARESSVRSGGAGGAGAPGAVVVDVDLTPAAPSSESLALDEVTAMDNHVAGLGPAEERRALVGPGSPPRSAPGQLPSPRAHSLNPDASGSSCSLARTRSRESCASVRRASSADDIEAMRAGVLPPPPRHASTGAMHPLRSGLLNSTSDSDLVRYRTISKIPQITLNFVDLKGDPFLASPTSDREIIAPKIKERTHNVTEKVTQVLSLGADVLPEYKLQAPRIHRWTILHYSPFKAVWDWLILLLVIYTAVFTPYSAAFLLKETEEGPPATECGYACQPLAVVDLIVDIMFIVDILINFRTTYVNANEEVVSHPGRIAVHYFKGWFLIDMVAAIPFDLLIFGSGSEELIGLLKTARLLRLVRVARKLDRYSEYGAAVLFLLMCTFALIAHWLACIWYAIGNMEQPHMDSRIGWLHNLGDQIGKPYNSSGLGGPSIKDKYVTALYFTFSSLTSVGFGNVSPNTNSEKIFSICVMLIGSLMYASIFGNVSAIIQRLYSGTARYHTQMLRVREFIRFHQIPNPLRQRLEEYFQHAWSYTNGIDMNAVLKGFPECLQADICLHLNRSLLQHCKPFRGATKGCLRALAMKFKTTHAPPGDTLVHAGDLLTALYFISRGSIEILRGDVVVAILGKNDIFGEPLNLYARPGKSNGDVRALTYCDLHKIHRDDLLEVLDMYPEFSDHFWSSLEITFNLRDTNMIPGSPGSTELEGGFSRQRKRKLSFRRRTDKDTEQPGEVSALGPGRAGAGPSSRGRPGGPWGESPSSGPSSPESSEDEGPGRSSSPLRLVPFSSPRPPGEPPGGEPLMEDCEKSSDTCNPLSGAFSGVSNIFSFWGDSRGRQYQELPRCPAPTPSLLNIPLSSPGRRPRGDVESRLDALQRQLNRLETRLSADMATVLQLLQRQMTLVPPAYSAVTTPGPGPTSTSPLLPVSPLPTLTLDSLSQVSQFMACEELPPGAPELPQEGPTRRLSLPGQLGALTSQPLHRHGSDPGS
Assay: Inhibition of human ERG expressed in HEK293 cells assessed as change in tail current at 11 uM by manual patch clamp assay relative to control
Format: cell-based
Settings: HEK293 cells that express hERG
Summary of the method: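 Whole-cell manual patch clamp on HEK293 cells stably expressing human ERG, at room temperature (20-22 °C) in a perfusion chamber. Change in hERG tail current amplitude during the hyperpolarizing step measured with escalating compound concentrations.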

Row | SMILES | inhibition at 11 µM [%]
40 | CC(C)(O)Cn1cc(-c2nc([C@@](C)(c3ccc(-c4cnc(N)nc4)cc3)C3CC3)no2)cn1 | 16
41 | CN(C)CCn1cc(-c2nc([C@@](C)(c3ccc(-c4cnc(N)nc4)cc3)C3CC3)no2)cn1 | 31
42 | CC(C)(O)Cn1cc(-c2nc(C3(c4ccc(-c5cnc(N)nc5)cc4)CCC3)no2)cn1 | 51

Target: T5, Arachidonate 5-lipoxygenase-activating protein (Mus musculus, UniProt P30355)
T5 sequence (P30355 whole entry): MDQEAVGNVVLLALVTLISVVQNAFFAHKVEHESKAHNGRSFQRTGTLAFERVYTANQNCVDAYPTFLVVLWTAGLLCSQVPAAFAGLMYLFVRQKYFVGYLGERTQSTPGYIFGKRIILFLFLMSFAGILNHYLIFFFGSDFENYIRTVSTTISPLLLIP
Assay: Inhibition of FLAP in calcimycin-stimulated mouse whole blood assessed as inhibition of LTB4 synthesis preincubated for 15 mins followed by calcimycin stimulation measured after 30 mins
Settings: not given
Summary of the method: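 Mouse whole blood run by the same protocol as the human whole blood LTB4 assay (compound 15 min at 37 °C, 100 µM final calcimycin 30 min, HTRF LTB4 read-out). Geometric mean (n ≥ 3) of duplicate 8-point curves.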

Row | SMILES | IC50 [nM]
43 | CC(C)(O)Cn1cc(-c2nc([C@@](C)(c3ccc(-c4cnc(N)nc4)cc3)C3CC3)no2)cn1 | 1500

Target: T4, Cytochrome P450 2D6
Assay: Inhibition of CYP2D6 in human liver microsomes using dextromethorphan as substrate at 30 uM preincubated for 10 mins followed by NADPH addition measured after 6 mins
Format: ADME
Settings: 0.1 h

Row | SMILES | inhibition (INH)
44 | CN(C)C(=O)Cn1cc(-c2nc(C3(c4ccc(-c5cnc(N)nc5)cc4)CCC3)no2)cn1 | Not Active

Target: T1, Cytochrome P450 3A4
Assay: Inhibition of CYP3A4 in human liver microsomes using midazolam as substrate at 30 uM preincubated for 10 mins followed by NADPH addition measured after 6 mins
Format: ADME
Settings: 0.1 h

Row | SMILES | inhibition (INH)
45 | CN(C)CCn1cc(-c2nc(C3(c4ccc(-c5cnc(N)nc5)cc4)CCC3)no2)cn1 | Not Active

System: not listed separately
Assay: Aqueous equilibrium solubility of the compound in crystalline form in citric acid/disodium phosphate buffer at pH 6.8 after 24 hrs of rotation by HPLC analysis
Format: physicochemical
Settings: not given
Summary of the method: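 Saturated solution of crystalline material in citric acid/disodium phosphate buffer pH 6.8 rotated 24 h; after centrifugation and filtration, dissolved concentration measured by HPLC.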

Row | SMILES | solubility thermodynamic at 24 h [µg/mL]
46 | Nc1ncc(-c2ccc(C3(c4noc(-c5cn[nH]c5)n4)CCC3)cc2)cn1 | 0.4 (≈ 1.11 µM)
47 | CC(C)(O)Cn1cc(-c2nc([C@@](C)(c3ccc(-c4cnc(N)nc4)cc3)C3CC3)no2)cn1 | 32 (≈ 71.8 µM)
48 | CN(C)C(=O)Cn1cc(-c2nc(C3(c4ccc(-c5cnc(N)nc5)cc4)CCC3)no2)cn1 | 20 (≈ 45 µM)
49 | CN(C)CCn1cc(-c2nc([C@@](C)(c3ccc(-c4cnc(N)nc4)cc3)C3CC3)no2)cn1 | > 1100
50 | CC(C)(O)Cn1cc(-c2nc(C3(c4ccc(-c5cnc(N)nc5)cc4)CCC3)no2)cn1 | 3.1 (≈ 7.18 µM)
51 | CN(C)CCn1cc(-c2nc(C3(c4ccc(-c5cnc(N)nc5)cc4)CCC3)no2)cn1 | 270 (≈ 627 µM)

Target: T3, Cytochrome P450 2C9
Assay: Inhibition of CYP2C9 in human liver microsomes using dichlofenac as substrate at 30 uM preincubated for 10 mins followed by NADPH addition measured after 6 mins
Format: ADME
Settings: 0.1 h

Row | SMILES | inhibition (INH)
52 | CN(C)C(=O)Cn1cc(-c2nc(C3(c4ccc(-c5cnc(N)nc5)cc4)CCC3)no2)cn1 | Not Active
